Records with an inconclusive call do not appear.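 How the source made its calls, unless noted: active means inhibition over a set limit, the all-compound mean plus 3 SD, in both replicate runs; inconclusive means over that limit in just one replicate run; inactive means at or under that limit in both runs.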
How the values were obtained:
[1] = S. cerevisiae growth inhibition in permissive medium (OD615), pilot counter-assay for S. cerevisiae lifespan shortening project, permissive growth control (AID 705;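 active means growth inhibition above 25% in both replicates, a cutoff set 3 SD above the mean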); details: OD615, 24 h, at 10 µM, hits give high values
Summary of the method: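 System: Engineered DeaD yeast | Buffer or medium: SC raffinose/galactose permissive medium | Doses: 10 µM single dose, 0.25% DMSO | Times: 24 h exposure, 30 °C | Measured by: OD615 turbidity read | Read-out: Yeast growth inhibition indicated by reduced 24 h OD615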

[2] = S. cerevisiae growth inhibition in restrictive medium, OD615, pilot screen, restrictive growth control, yeast lifespan reduction project (AID 706;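 active means growth inhibition above a set limit, 3 SD over mean compound inhibition, in both replicates, cut at about 43% in these data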;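 further: modified DeaD lifespan yeast strain shifted to restrictive glucose medium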); details: OD615, 48 h, at 10 µM, hits give high values
Summary of the method: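 Assay system: engineered S. cerevisiae DeaD strain; Buffer or medium: CSMM-D glucose medium; Dosing: 10 µM compound, 0.25% DMSO; Times: cell pre-growth 4 h, compound exposure 48 h, 30 °C; Detection: absorbance (optical density) measured at 615 nm.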

[3] = doxorubicin toxicity protection in MRP-1 cells – H69AR cells, CellTiter-Glo, duplicate, MRP-1 activator project, pilot screen (AID 807;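 active means viability increase at or above a cutoff of the median across tested compounds plus 3 SD, cut at about 8.5% in these data, passing the limit was not always enough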;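 further: compound pretreatment 18-22 h then 72 h combined with doxorubicin; 0% = doxorubicin alone and 100% = vehicle without doxorubicin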); details: H69AR viability with doxorubicin, CellTiter-Glo luminescence; at 10 µM; hits give high values
[4] = viability of HCT116 without oncogenic beta-catenin – human colon tumor cells, pilot screen (AID 823;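 active means cell viability at or below a set limit in both duplicate runs, the limit being the all-compound median minus 4 SD, cut at about 23% in these data, passing the limit was not always enough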;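 further: 0% = wells killed by 20 µM Hyamine and 100% = untreated DMSO cell wells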); details: HCT116 beta-catenin knockout viability, CellTiter-Glo, 60 h; at 10 µM; hits give low values
[5] = viability of PTEN-null HCT116 cells – cell-based, HCT116 clonal line, CellTiter-Glo, pilot screen (AID 824;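 active means viability at or below 27.92% in each of two runs, the all-compound median minus 4 SD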;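 further: 0% = 20 µM Hyamine control and 100% = vehicle cell control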); details: HCT116 PTEN-deleted viability, 60 h, at 10 µM, hits give low values
[6] = RAM pathway blockade in budding yeast – dse1pr::URA3 reporter, 5-FOA selection, pilot screen (AID 869);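 further: 0% = DMSO wells with no growth and 100% = 10 µM 1-NA-PP1 with full growth; RAM network block rescues cells from 5-FOA so hits raise OD615 growth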; details: S. cerevisiae dse1pr::URA3 5-FOA growth, OD615, 2 d; at 10 µM; hits give high values; strain carries analog-sensitive mutant Cbk1 kinase
[7] = RAM signaling pathway blockade in yeast – S. cerevisiae, Pdr1DBD-CYC8 efflux-inhibited sensitized strain, primary screen (AID 1298;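 active means RAM network inhibition above 8.4% in each of two replicates, 3 SD over the compound average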;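 further: 0% = DMSO untreated cells without growth and 100% = 10 µM 1-NA-PP1 full growth; higher means more yeast growth rescued from 5-FOA killing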); details: S. cerevisiae cbk1-as DSE1-URA3 strain, 5-FOA growth OD615, 2 d; at 50 µM; hits give high values

Cc1ccc(C(c2sc3ncnn3c2O)N2CCCCC2)cc1 (stereo not drawn)
inactive: growth inhibition [1] -12.7% | growth inhibition [2] -15.6% | viability increase [3] 1.87% | viability [4] 92.9% | viability [5] 101% | inhibition [6] 0.04% | RAM network inhibition [7] -0.37%

O=C(c1cc(-c2ccc(O)cc2)on1)N1CCCc2ccccc21
inactive: growth inhibition [1] -15.5% | growth inhibition [2] 12.2% | viability increase [3] -5.72% | viability [4] 92.6% | viability [5] 88.3% | inhibition [6] 0.66% | RAM network inhibition [7] 1.51%

COCc1cc(C)nc2sc(C(=O)Nc3nccs3)c(N)c12
inactive: growth inhibition [1] -7.22% | growth inhibition [2] 11.6% | viability increase [3] -5.32% | viability [4] 109% | viability [5] 97.5% | inhibition [6] 0.145% | RAM network inhibition [7] 2.07%

CCOc1ccc2[nH]c(C)c(CN(C)C)c(=O)c2c1
inactive: growth inhibition [1] 1.46% | growth inhibition [2] 9.84% | viability increase [3] -1.41% | viability [4] 99.4% | viability [5] 95.1% | inhibition [6] -0.27% | RAM network inhibition [7] 4.03%

CC(=O)c1c(N2CCN(c3ccccc3)CC2)nc(=S)n(-c2ccccc2)c1C
inactive: growth inhibition [1] 3.6% | growth inhibition [2] 15.2% | viability increase [3] -3.16% | viability [4] 92.9% | viability [5] 99.9% | inhibition [6] 0.91% | RAM network inhibition [7] 6.47%

COC(=O)C1C(O)=C(C=NCC(C)N=CC2=C(O)C(C(=O)OC)C(C)(C)CC2=O)C(=O)CC1(C)C (stereo not drawn)
inactive: growth inhibition [1] -4.88% | growth inhibition [2] -3.87% | viability increase [3] -0.55% | viability [4] 92.4% | viability [5] 93.7% | inhibition [6] 2.5% | RAM network inhibition [7] 0.9%

Cc1cc(NC(=O)CSc2cn(CCNC(=O)c3ccccc3)c3ccccc23)no1
inactive: growth inhibition [1] -3.29% | growth inhibition [2] -0.585% | viability increase [3] -0.97% | viability [4] 88.1% | viability [5] 88.7% | inhibition [6] 3.04% | RAM network inhibition [7] 6.89%

CCOCCCNC(=O)Cc1cc(=O)[nH]c(=O)[nH]1
inactive: growth inhibition [1] -20.6% | growth inhibition [2] -19.6% | viability increase [3] -0.42% | viability [4] 99.2% | viability [5] 94.1% | inhibition [6] 1.44% | RAM network inhibition [7] 4.84%

O=C(NCCc1csc(-c2cccnc2)n1)c1ccc(Br)o1
inactive: growth inhibition [1] 1.56% | growth inhibition [2] 10.1% | viability increase [3] -2.6% | viability [4] 107% | viability [5] 97.3% | inhibition [6] 0% | RAM network inhibition [7] 2.18%

CC(=NCCc1ccccc1)C1=C(O)COC1=O
inactive: growth inhibition [1] 4.12% | growth inhibition [2] -6.99% | viability increase [3] -2.71% | viability [4] 98.2% | viability [5] 99.9% | inhibition [6] 0.87% | RAM network inhibition [7] 2.27%

CCOc1cc(C#N)c(NC(=O)c2ccnn2C)cc1OCC
inactive: growth inhibition [1] 8.46% | growth inhibition [2] 2.96% | viability increase [3] -2.47% | viability [4] 82.3% | viability [5] 97.7% | inhibition [6] 0.55% | RAM network inhibition [7] 5.18%

COc1ccc(CN2CCN(C(=O)c3ccco3)CC2)cc1OCc1ccccc1
inactive: growth inhibition [1] -9.2% | growth inhibition [2] -18.8% | viability increase [3] -2.34% | viability [4] 88% | viability [5] 83.3% | inhibition [6] 0.95% | RAM network inhibition [7] 2.98%

Nc1nonc1/C(=N/O)N1CCN(CCO)CC1
inactive: growth inhibition [1] 1.46% | growth inhibition [2] -1.22% | viability increase [3] 0% | viability [4] 104% | viability [5] 100% | inhibition [6] 1.46% | RAM network inhibition [7] 0.95%

Cc1coc2c(C)c3oc(=O)c4c(c3cc12)CCCC4
inactive: growth inhibition [1] -10.3% | growth inhibition [2] -13.6% | viability increase [3] -5.04% | viability [4] 81.3% | viability [5] 59% | inhibition [6] 2.46% | RAM network inhibition [7] 5.02%

c1ccc(-c2cnnc(N3CCCCC3)n2)cc1
inactive: growth inhibition [1] -4.88% | growth inhibition [2] 8.84% | viability increase [3] -1.75% | viability [4] 102% | viability [5] 97.4% | inhibition [6] 0.13% | RAM network inhibition [7] 5.69%

CC(=O)N1CCc2cc(C(=O)CN3CCC(C)CC3)ccc21
inactive: growth inhibition [1] -5.91% | growth inhibition [2] -4.73% | viability increase [3] -2.46% | viability [4] 104% | viability [5] 93.6% | inhibition [6] 1.56% | RAM network inhibition [7] 7.51%

Cn1nnnc1SCc1ccc(F)cc1
inactive: growth inhibition [1] -3.69% | growth inhibition [2] -4.48% | viability increase [3] -0.09% | viability [4] 98.1% | viability [5] 108% | inhibition [6] 1.25% | RAM network inhibition [7] 2.61%

CCP(=O)(c1ccccc1)C(C)(C)O (stereo not drawn)
inactive: growth inhibition [1] 6.37% | growth inhibition [2] -8.84% | viability increase [3] -2.44% | viability [4] 104% | viability [5] 93.9% | inhibition [6] 1.48% | RAM network inhibition [7] -0.68%

COc1cccc(C2c3c(oc4cc(C)c(C)cc4c3=O)C(=O)N2CCCN(C)C)c1 (stereo not drawn)
inactive: growth inhibition [1] -8.88% | growth inhibition [2] 0.12% | viability increase [3] -3.94% | viability [4] 93.6% | viability [5] 94.6% | inhibition [6] 0.885% | RAM network inhibition [7] 1.83%

Nc1nc2c(c3c1c(=O)oc1ccccc13)CCCCC2
inactive: growth inhibition [1] -4.79% | growth inhibition [2] 5.31% | viability increase [3] -2.59% | viability [4] 94.9% | viability [5] 96.2% | inhibition [6] 2.28% | RAM network inhibition [7] 2.05%

COc1ccc(C2c3c(oc4ccc(F)cc4c3=O)C(=O)N2CCN2CCOCC2)cc1OC (stereo not drawn)
inactive: growth inhibition [1] -0.77% | growth inhibition [2] 4.3% | viability increase [3] -1.12% | viability [4] 107% | viability [5] 108% | inhibition [6] 0.315% | RAM network inhibition [7] 2.7%

CCOC(=O)c1ccn(-c2nc(-c3ccco3)cc(C(F)(F)F)n2)n1
inactive: growth inhibition [1] -8.11% | growth inhibition [2] 6.16% | viability increase [3] 1.27% | viability [4] 106% | viability [5] 97.8% | inhibition [6] -0.505% | RAM network inhibition [7] 4.89%

COC(=O)C1=C(C)NC(=O)CC1c1cc2c(cc1Br)OCO2 (stereo not drawn)
inactive: growth inhibition [1] 4.83% | growth inhibition [2] 7.57% | viability increase [3] -1.64% | viability [4] 106% | viability [5] 94.7% | inhibition [6] 1.42% | RAM network inhibition [7] 5.87%

O=C(Cc1cc(=O)[nH]c(=O)[nH]1)N1CCN(C(=O)c2ccco2)CC1
inactive: growth inhibition [1] -10.2% | growth inhibition [2] -26.6% | viability increase [3] -2.96% | viability [4] 95.6% | viability [5] 95.6% | inhibition [6] 0.59% | RAM network inhibition [7] 1.53%
